Calls of active or inactive are those of the source. The calls are words filed in the database; no cut-off is given here.
Legend:
[1] = target: T1, Sodium/glucose cotransporter 2 (Homo sapiens, UniProt P31639); assay: Inhibition of human SGLT2 expressed in HEK293 cells assessed as inhibition of [14C]alpha-methylglucopyranoside uptake; type: cell-based
T1 sequence (P31639 whole entry): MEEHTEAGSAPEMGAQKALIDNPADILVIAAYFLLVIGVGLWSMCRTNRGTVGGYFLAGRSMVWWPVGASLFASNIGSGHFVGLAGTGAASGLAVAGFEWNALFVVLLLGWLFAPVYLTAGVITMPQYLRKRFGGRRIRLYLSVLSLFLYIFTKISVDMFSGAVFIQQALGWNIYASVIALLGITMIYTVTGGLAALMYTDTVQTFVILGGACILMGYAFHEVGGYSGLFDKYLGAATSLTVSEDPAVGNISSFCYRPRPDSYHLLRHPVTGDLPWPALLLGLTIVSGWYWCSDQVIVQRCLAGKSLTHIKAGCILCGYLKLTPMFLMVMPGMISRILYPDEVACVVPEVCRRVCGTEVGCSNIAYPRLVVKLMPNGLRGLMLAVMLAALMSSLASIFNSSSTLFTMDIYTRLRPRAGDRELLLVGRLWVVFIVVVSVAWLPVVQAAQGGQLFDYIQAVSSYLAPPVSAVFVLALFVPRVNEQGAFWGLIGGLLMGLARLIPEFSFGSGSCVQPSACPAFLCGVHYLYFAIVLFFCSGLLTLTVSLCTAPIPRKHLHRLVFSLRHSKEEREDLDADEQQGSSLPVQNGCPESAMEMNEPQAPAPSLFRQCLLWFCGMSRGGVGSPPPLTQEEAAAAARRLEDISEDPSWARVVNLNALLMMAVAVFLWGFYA
How it was run: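 Cells stably expressing human SGLT2 were used to measure sodium-coupled uptake of [14C]α-methylglucopyranoside, a metabolically stable SGLT-specific glucose analogue. Uptake was measured across increasing compound concentrations, and IC50 was derived from the inhibition of uptake.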

[2] = target: T2, Sodium/glucose cotransporter 2 (Mus musculus, UniProt Q923I7); assay: Inhibition of mouse SGLT2-mediated [14C]alpha-methylglucopyranoside uptake by cell based assay
T2 sequence (Q923I7 whole entry): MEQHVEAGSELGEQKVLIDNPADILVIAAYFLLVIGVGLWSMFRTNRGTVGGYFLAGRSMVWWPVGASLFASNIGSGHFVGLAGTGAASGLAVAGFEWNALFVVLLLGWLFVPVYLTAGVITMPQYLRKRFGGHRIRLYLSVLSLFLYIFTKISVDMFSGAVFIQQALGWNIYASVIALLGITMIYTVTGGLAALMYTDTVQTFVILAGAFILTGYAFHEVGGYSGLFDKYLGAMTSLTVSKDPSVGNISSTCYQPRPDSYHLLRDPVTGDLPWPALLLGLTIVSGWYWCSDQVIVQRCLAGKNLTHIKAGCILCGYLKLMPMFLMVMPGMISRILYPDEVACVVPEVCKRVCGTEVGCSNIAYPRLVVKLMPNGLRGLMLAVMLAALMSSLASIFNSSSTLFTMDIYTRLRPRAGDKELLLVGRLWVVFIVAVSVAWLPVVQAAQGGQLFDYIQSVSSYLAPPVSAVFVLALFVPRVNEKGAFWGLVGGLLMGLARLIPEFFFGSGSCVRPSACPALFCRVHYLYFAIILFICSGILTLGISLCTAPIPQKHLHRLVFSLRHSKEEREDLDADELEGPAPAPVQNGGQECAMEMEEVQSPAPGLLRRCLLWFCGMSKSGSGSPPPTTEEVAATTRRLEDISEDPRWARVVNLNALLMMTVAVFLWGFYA

[3] = (§1) Mean resident time in mouse at 1 mg/kg, iv; type: ADME, organism-based; set-up: dose 1 mg/kg, route intravenous; conditions: in vivo
[4] = Apparent oral clearance in mouse at 10 mg/kg, po; type: ADME, organism-based; set-up: dose 10 mg/kg, route oral; conditions: in vivo
[5] = test system: Mus musculus; assay: Apparent volume of distribution with respect to the bioavailability in mouse at 1 mg/kg, iv; type: ADME, organism-based; conditions: in vivo
[6] = (§2) Apparent volume of distribution with respect to the bioavailability in mouse at 10 mg/kg, po; type: ADME, organism-based; conditions: in vivo, read-out: Vc/F
[7] = (§3) AUC (0 to infinity) in mouse at 1 mg/kg, iv; type: ADME, organism-based, Plasma; set-up: dose 1 mg/kg, route intravenous, time infinity; conditions: plasma
[8] = test system: Mus musculus; assay: Half life in mouse at 10 mg/kg, po; type: ADME, organism-based; set-up: dose 10 mg/kg, route oral; conditions: in vivo
[9] = test system: Mus musculus; assay: Oral bioavailability in mouse at 10 mg/kg; type: ADME, organism-based; conditions: in vivo
[10] = (§4) AUC (0 to infinity) in mouse at 10 mg/kg, po; type: ADME, organism-based, Plasma; set-up: time infinity, dose 10 mg/kg, route oral; conditions: plasma
[11] = (§5) Mean resident time in mouse at 10 mg/kg, po; type: ADME, organism-based; set-up: dose 10 mg/kg, route oral; conditions: in vivo
[12] = (§6) Tmax in mouse at 10 mg/kg, po; type: ADME, organism-based; set-up: dose 10 mg/kg, route oral; conditions: in vivo
[13] = Clearance in mouse at 1 mg/kg, iv; type: ADME, organism-based; set-up: dose 1 mg/kg, route intravenous; conditions: in vivo
[14] = (§7) Cmax in mouse at 10 mg/kg, po; type: ADME, organism-based; set-up: dose 10 mg/kg, route oral; conditions: in vivo
[15] = (§8) Volume of distribution at steady state in mouse at 1 mg/kg, iv; type: ADME, organism-based; set-up: dose 1 mg/kg, route intravenous; conditions: in vivo, read-out: Vdss
[16] = (§9) Tmax in mouse at 1 mg/kg, iv; type: ADME, organism-based; set-up: dose 1 mg/kg, route intravenous; conditions: in vivo
[17] = (§10) Half life in mouse at 1 mg/kg, iv; type: ADME, organism-based; set-up: dose 1 mg/kg, route intravenous; conditions: in vivo
[18] = (§11) AUC(last) in mouse at 10 mg/kg, po; type: ADME, organism-based, Plasma; set-up: time 0 - last, dose 10 mg/kg, route oral; conditions: plasma
[19] = test system: Mus musculus; assay: Induction of glucosuria in high fat diet induced obese albino C57 mouse at 10 to 100 mg/kg, po administered as single administration measured after 17 hrs by glucose excretion assay; type: functional, organism-based
How it was run: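 Adult C57 diet-induced obese mice were given one oral gavage dose spanning 10 to 100 mg/kg. Urinary glucose excretion was measured over the first 17 h after dosing, n = 6 per group, with a vehicle-treated group included.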

[20] = test system: Mus musculus; assay: as §1; type: ADME, organism-based; set-up: dose 1 mg/kg, route intravenous; conditions: in vivo
[21] = test system: Mus musculus; assay: as §2; type: ADME, organism-based; conditions: in vivo
[22] = test system: Mus musculus; assay: as §3; type: ADME, organism-based, Plasma; set-up: dose 1 mg/kg, route intravenous, time infinity; conditions: in vivo
[23] = test system: Mus musculus; assay: as §4; type: ADME, organism-based, Plasma; set-up: time infinity, dose 10 mg/kg, route oral; conditions: in vivo
[24] = test system: Mus musculus; assay: as §5; type: ADME, organism-based; set-up: dose 10 mg/kg, route oral; conditions: in vivo
[25] = test system: Mus musculus; assay: as §6; type: ADME, organism-based; set-up: dose 10 mg/kg, route oral; conditions: in vivo
[26] = test system: Mus musculus; assay: as §7; type: ADME, organism-based; set-up: dose 10 mg/kg, route oral; conditions: in vivo
[27] = test system: Mus musculus; assay: as §8; type: ADME, organism-based; set-up: dose 1 mg/kg, route intravenous; conditions: in vivo
[28] = test system: Mus musculus; assay: as §9; type: ADME, organism-based; set-up: dose 1 mg/kg, route intravenous; conditions: in vivo
[29] = test system: Mus musculus; assay: as §10; type: ADME, organism-based; set-up: dose 1 mg/kg, route intravenous; conditions: in vivo
[30] = test system: Mus musculus; assay: as §11; type: ADME, organism-based, Plasma; set-up: time 0 - last, dose 10 mg/kg, route oral; conditions: in vivo
[31] = test system: Mus musculus; assay: Induction of glucosuria in high fat diet induced obese albino C57 mouse at 30 mg/kg, po administered as single administration measured after 24 hrs by glucose excretion assay; type: functional, organism-based; set-up: dose 30 mg/kg
How it was run: (§12)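 DIO mice received one dose, either by oral gavage or as a dietary admixture. Urinary glucose excretion was then followed past 24 h, n = 6.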

[32] = test system: Mus musculus; assay: Induction of glucosuria in high fat diet induced obese albino C57 mouse at 75 mg/kg administered through diet measured after 24 hrs by glucose excretion assay; type: functional, organism-based; set-up: dose 75 mg/kg; how it was run: as §12
[33] = test system: Mus musculus; assay: Induction of glucosuria in high fat diet induced obese albino C57 mouse at 75 mg/kg, po administered as single administration measured after 24 hrs by glucose excretion assay; type: functional, organism-based; set-up: dose 75 mg/kg; how it was run: as §12
[34] = test system: Mus musculus; assay: Induction of glucosuria in high fat diet induced obese albino C57 mouse at 259 mg/kg administered daily through diet for 4 consecutive days by glucose excretion assay; type: functional, organism-based; set-up: dose 259 mg/kg
How it was run: (§13)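 DIO mice received the compound as a dietary admixture for 4 consecutive days. Average daily intakes were 8, 26, 77 and 259 mg/kg. Urinary glucose excretion was measured each day, n = 6.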

[35] = test system: Mus musculus; assay: Induction of glucosuria in high fat diet induced obese albino C57 mouse at 26 mg/kg administered daily through diet for 4 consecutive days by glucose excretion assay; type: functional, organism-based; set-up: dose 26 mg/kg; how it was run: as §13
[36] = test system: Mus musculus; assay: Induction of glucosuria in high fat diet induced obese albino C57 mouse at 77 mg/kg administered daily through diet for 4 consecutive days by glucose excretion assay; type: functional, organism-based; set-up: dose 77 mg/kg; how it was run: as §13

COC1O[C@@H](c2ccc(Cl)c(Cc3ccc(OC(=S)N(C)C)cc3)c2)[C@H](O)[C@@H](O)[C@@H]1O (mixture of isomers)
IC50 [1]: 0.74 µM | IC50 [2]: 0.33 µM

CCOc1ccc(Cc2cc([C@@H]3OC(OCCO)[C@@H](O)[C@H](O)[C@H]3O)ccc2Cl)cc1 (mixture of isomers)
IC50 [1]: 0.036 µM | IC50 [2]: 0.023 µM

CCOc1ccc(Cc2cc([C@@H]3OC(OC)C[C@H](O)[C@H]3O)ccc2Cl)cc1 (mixture of isomers)
IC50 [1]: > 30 µM | IC50 [2]: 14 µM

COc1ccc(Sc2cc([C@@H]3OC(OC)[C@@H](O)[C@H](O)[C@H]3O)ccc2Cl)cc1 (mixture of isomers)
IC50 [1]: 0.18 µM | IC50 [2]: 0.1 µM

CCOc1ccc(Cc2cc([C@]3(C)OC(OC)[C@@H](O)[C@H](O)[C@H]3O)ccc2Cl)cc1 (mixture of isomers)
IC50 [1]: 0.59 µM | IC50 [2]: 0.22 µM

CCOc1ccc(Cc2cc([C@@H]3OC(OC)[C@@H](O)[C@H](O)[C@H]3O)ccc2C)cc1 (mixture of isomers)
IC50 [1]: 0.055 µM | IC50 [2]: 0.023 µM

CCOc1ccc(Cc2cc([C@@H]3OC(OC(C)C)[C@@H](O)[C@H](O)[C@H]3O)ccc2Cl)cc1 (mixture of isomers)
IC50 [1]: 0.42 µM | IC50 [2]: 0.19 µM

CCOc1ccc(Cc2cc([C@@H]3OC(OC)[C@@H](O)[C@H](O)[C@H]3O)ccc2Cl)cc1 (mixture of isomers; 7a) [listing 1 of 2 here]
MRT [3]: 1.62 h | IC50 [1]: 0.025 µM | CL/F [4]: 35.4 mL/min/kg | Vc/F [5]: 1.91 L/kg | Vd/F [6]: 8.48 L/kg | AUC(0-inf) [7]: 1.91 µM·h | t1/2 [8]: 2.76 h | F [9]: 61.2% | AUC(0-inf) [10]: 11.7 µM·h | MRT [11]: 4.6 h | Tmax [12]: 0.38 h | clearance [13]: 22.5 mL/min/kg | Cmax [14]: 4.38 µM | Vd [15]: 1.98 L/kg | Tmax [16]: 0.38 h | half-life [17]: 1.07 h | AUC(0-t) [18]: 8.19 µM·h | IC50 [2]: 0.0071 µM

CCOc1ccc(Cc2cc([C@@H]3OC(OC)[C@@H](O)[C@H](O)[C@H]3O)ccc2Cl)cc1 (mixture of isomers; 7a) [listing 2 of 2 here]
Activity [19]: Dose-dependent effect

CCOc1ccc(Cc2cc([C@@H]3OC(OC)[C@@H](O)[C@H](O)[C@H]3O)ccc2Cl)cc1 (mixture of isomers; 7b)
IC50 [1]: 4.8 µM | IC50 [2]: 0.28 µM

CCOc1ccc(Cc2cc([C@@H]3OC(OC)[C@@H](O)[C@H](O)[C@H]3O)ccc2Cl)cc1 (mixture of isomers; 7c) [listing 1 of 2 here]
MRT [20]: 1.77 h | IC50 [1]: 0.014 µM | Vc/F [5]: 3.08 L/kg | Vc/F [21]: 14.2 L/kg | AUC [22]: 1.481 µM·h | t1/2 [8]: 6.96 h | F [9]: 100% | AUC [23]: 17.458 µM·h | MRT [24]: 8.44 h | Tmax [25]: 0.25 h | Cmax [26]: 6.49 µM | Vdss [27]: 2.93 L/kg | Tmax [28]: 0.25 h | t1/2 [29]: 1.29 h | AUC [30]: 16.191 µM·h | IC50 [2]: 0.0063 µM

CCOc1ccc(Cc2cc([C@@H]3OC(OC)[C@@H](O)[C@H](O)[C@H]3O)ccc2Cl)cc1 (mixture of isomers; 7c) [listing 2 of 2 here]
Activity [31]: Active | Activity [32]: Active | Activity [19]: Dose-dependent effect | Activity [33]: Active | Activity [34]: Active | Activity [35]: Active | Activity [36]: Active

CCOc1ccc(C(=O)c2cc([C@@H]3OC(OC)[C@@H](O)[C@H](O)[C@H]3O)ccc2Cl)cc1 (single isomer, unassigned)
IC50 [1]: 0.1 µM | IC50 [2]: 0.057 µM

CCOc1ccc(Cc2cc([C@@H]3OC(OC)[C@@H](O)[C@H](O)[C@H]3O)ccc2Cl)cc1 (stereo in doubt; 6a)
IC50 [1]: 0.025 µM | IC50 [2]: 0.0071 µM

CCOc1ccc(Cc2cc([C@@H]3OC(OC(C)C)[C@@H](O)[C@H](O)[C@H]3O)ccc2Cl)cc1 (stereo in doubt; 9b)
IC50 [1]: 0.033 µM | IC50 [2]: 0.015 µM
